Assay outcomes as filed in PubChem.
hIAP act: increases human intestinal alkaline phosphatase activity; P09923; purified human IAP, CDP-Star luminescence, 30 min; hits give high values; 1 = vehicle-only enzyme, 0 = enzyme-free background; activation factor at 10 µM; 0.16% of 330,000 active;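 active means activation factor of the enzyme at least 2-fold when tested at 20 µM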
Target sequence (P09923 whole entry, looked up): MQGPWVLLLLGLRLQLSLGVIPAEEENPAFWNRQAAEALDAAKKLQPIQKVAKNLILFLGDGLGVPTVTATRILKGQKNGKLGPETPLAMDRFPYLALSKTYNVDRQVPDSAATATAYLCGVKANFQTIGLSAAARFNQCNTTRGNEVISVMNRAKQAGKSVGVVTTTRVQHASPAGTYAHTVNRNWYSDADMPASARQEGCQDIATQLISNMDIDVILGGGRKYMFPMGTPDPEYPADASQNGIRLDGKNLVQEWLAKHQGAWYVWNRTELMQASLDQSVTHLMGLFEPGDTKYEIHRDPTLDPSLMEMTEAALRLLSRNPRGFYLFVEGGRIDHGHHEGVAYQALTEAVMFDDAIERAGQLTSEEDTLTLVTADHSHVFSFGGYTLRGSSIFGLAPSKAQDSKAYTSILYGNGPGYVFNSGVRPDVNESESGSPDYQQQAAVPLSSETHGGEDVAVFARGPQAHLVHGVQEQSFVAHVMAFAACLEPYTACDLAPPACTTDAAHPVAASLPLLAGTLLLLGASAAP
mIAP act: mouse IAP activation; muIAP, CDP-Star luminescence, 30 min; hits give high values; 1 = vehicle-only enzyme signal, 0 = enzyme-free wells; 0.24% of 330,000 active; activation factor at 10 µM;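 active means activation factor of at least 2 at 20 µM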
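Assay system: mouse IAP enzyme; Reagent: CDP-Star chemiluminescent phosphatase substrate; Compound: DMSO-dissolved test compounds; Incubation: 30 min, room temperature; Technique: luminescence from enzymatic CDP-Star hydrolysis; Controls: DMSO-only wells and no-enzyme negative control.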
bIAP inhibitor: blocks bovine intestinal alkaline phosphatase activity. 190,000 tested, under 10 active. purified bovine IAP, CDP-star luminescence, 30 min. inhibition, % at 20 µM. AID 1019;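 active means over 50% inhibition of intestinal alkaline phosphatase at 20 µM in the single-dose screen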
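System: Purified bovine intestinal alkaline phosphatase (IAP) enzyme | Input: IAP diluted 1/65,000,000 in the well | Also added: CDP-star chemiluminescent phosphatase substrate, 30 µM final | Dosing: 20 µM single dose | Times: Enzyme reaction for 30 min at room temperature | Detection: Luminescence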
mIAP inh: blocks mouse intestinal alkaline phosphatase | inhibition, % at 10 µM | 0.2% of 330,000 active | purified mouse IAP, CDP-Star luminescence, 30 min;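 active means inhibition of at least 40% at 10 µM in the primary screen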
bIAP act: increases bovine intestinal alkaline phosphatase activity | 0.17% of 200,000 active | purified bovine IAP, CDP-star luminescence, 30 min; hits give high values; fold of DMSO-control signal, blank-subtracted | activation factor at 20 µM | AID 1016;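 active means activation factor of 2 or more at 20 µM, a signal rise over negative controls twice the positive control's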
hIAP block: blocks human intestinal alkaline phosphatase | P09923 | purified IAP, CDP-Star luminescence, 30 min | inhibition, % at 10 µM | 0.12% of 330,000 active | AID 2544;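 active means inhibition reaching a set limit with compound at 10 µM in the primary screen, cut at about 35% in these data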
mIAP inh conf: mouse IAP inhibition confirmation | shares compounds with mIAP inh | inhibition, % at 10 µM | 4.7% of 11,000 active | purified mouse IAP, CDP-Star luminescence, 30 min;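 active means inhibition of at least 40% at 10 µM in either of the two replicates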
Large screens that a line does not name were inactive (follow-up assays come after a bar, where shown). An excerpt weighted towards active compounds, which were near 0.77% of everything screened.

Cc1nn(Cc2c(Cl)cccc2Cl)c(C)c1NC(=O)c1cn(-c2ccccc2)nc1-c1ccccc1	mIAP act 2.46 | mIAP inh conf inactive
S=c1[nH]nc(-c2cccnc2)n1/N=C/C=C/c1ccco1	mIAP inh 47 | mIAP inh conf 60
COc1cc(/C=C/C(=O)/C=C(O)/C=C/c2ccc(O)c(OC)c2)ccc1O	mIAP inh 61 (no result: hIAP act, bIAP inhibitor, bIAP act, hIAP block) | mIAP inh conf 53
O=C(N/N=C/c1ccc(Cl)cc1)Nc1ccccc1	none
Cc1ccc(N2CN(S(=O)(=O)c3cccc([N+](=O)[O-])c3)c3nc4ccccc4nc32)cc1	none (no result: bIAP inhibitor, bIAP act)
CCOC(=O)CN1C(=O)/C(=C2\SC(=S)N(NC(=O)c3cccnc3)C2=O)c2ccccc21	mIAP inh 52 (no result: bIAP inhibitor, bIAP act) | mIAP inh conf 53
COC(=O)Cc1[nH]n(-c2ccccc2)c(=O)c1C=Nc1ccc(C)cc1	none (no result: bIAP inhibitor, bIAP act)
CN1C(=O)[C@@H]2C[C@@]3([C@@]45C[C@H]6C(=O)N(C)[C@@H](Cc7ccccc7)C(=O)N6[C@@H]4Nc4ccccc45)c4ccccc4N[C@H]3N2C(=O)[C@@H]1Cc1ccccc1	none (no result: bIAP inhibitor, bIAP act)
O=C1C2C3C=CC(C3)C2C(=O)N1c1n[nH]c(-c2ccccc2)n1 (stereo unspecified)	none
O=C(Nc1ccc(F)cc1)Nc1ccc(S(=O)(=O)N2CCCC2)cc1	none (no result: bIAP inhibitor, bIAP act)
c1coc(-c2nnc(-c3ccco3)nn2)c1	mIAP inh 71 (no result: bIAP inhibitor, bIAP act) | mIAP inh conf 81
CC(C)OC(=O)NCCOC(=O)Nc1cccc(Cl)c1	mIAP act 2 | mIAP inh conf inactive
C[C@@H]1CN([C@H](C)CO)C(=O)Cc2cc(NS(=O)(=O)c3ccc(Cl)cc3)ccc2O[C@H]1CN(C)Cc1ccc(C(F)(F)F)cc1	none (no result: bIAP inhibitor, bIAP act)
O=C1N(c2ccccc2C(F)(F)F)O[C@]1(c1ccccc1)C1CCCC1	none (no result: bIAP inhibitor, bIAP act)
Nc1cc(=O)nc(SCC(=O)N2CCN(c3ccccc3)CC2)n1-c1ccc(F)cc1	none (no result: bIAP inhibitor, bIAP act)
O=C(Nc1ccncc1)Nc1ccc(F)c(Cl)c1	none
O=C1OC2(c3ccccc31)c1cc(I)c(O)c(I)c1Oc1c2cc(I)c(O)c1I	mIAP inh 44 (no result: bIAP inhibitor, bIAP act) | mIAP inh conf 64
Cc1cccc(C2=NN(c3ccccc3)[C@H](CO)[C@H]2c2ccccc2)c1	mIAP act 2.2 (no result: hIAP act, bIAP inhibitor, bIAP act, hIAP block) | mIAP inh conf inactive
O=S(=O)(NC(=NC1CCCCC1)c1ccccc1F)c1ccccc1	none (no result: bIAP inhibitor, bIAP act)
O=C1/C(=C\c2ccco2)SC(=S)N1c1ccc(O)cc1	mIAP inh 78 | mIAP inh conf 77
CN1CC(=O)N/C1=N\C(=O)Nc1ccc(O)cc1	none (no result: bIAP inhibitor, bIAP act)
C[C@@H]1CN([C@H](C)CO)C(=O)c2cc(NC(=O)Nc3cccc4ccccc34)ccc2O[C@H]1CN(C)Cc1ccc(C(F)(F)F)cc1	mIAP act 3.3 (no result: bIAP inhibitor, bIAP act) | mIAP inh conf inactive
Cc1cccc(-c2n[nH]c(=S)n2/N=C/C=C/c2ccco2)c1	mIAP inh 46.1 (no result: bIAP inhibitor, bIAP act) | mIAP inh conf 53.4
C[C@H](CO)N1C[C@H](C)[C@@H](CN(C)S(=O)(=O)c2ccccc2)Oc2ccc(NC(=O)Cc3ccccc3)cc2C1=O	none (no result: bIAP inhibitor, bIAP act)
C[C@H](CO)N1C[C@H](C)[C@@H](CN(C)S(=O)(=O)c2ccccc2)Oc2ccc(NC(=O)NC3CCCCC3)cc2C1=O	mIAP act 4 (no result: bIAP inhibitor, bIAP act) | mIAP inh conf inactive
CC(C)C(C(=O)O)N1C(=O)/C(=C/C=C/c2ccco2)SC1=S (stereo unspecified)	mIAP inh 66 | mIAP inh conf 74
